In ChEMBL document CHEMBL4513216, “Probing the Open Global Health Chemical Diversity Library for Multistage-Active Starting Points for Next-Generation Antimalarials” (ACS Infect Dis, 2020) one finds cytotoxicity data, which are given here for 98 compounds.

This data set in a line: Toxicity liver stage against HepG2, at 10uM. The format is cell-based. On the set-up: test concentration 10 uM, cell line HepG2-A16-CD81EGFP. Conditions: human, HepG2-A16-CD81EGFP cells; read-out: INHIBITION
In short, it runs like this:
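Uninfected HepG2-A16-CD81EGFP cells, 3 × 10^3 per well, 1536-well, plated on prespotted compound at 10 μM final, parasite-free screening media added to match infected plates; puromycin 10 μM positive, DMSO 0.5% negative; run in parallel with 48 h PbLuc assay at 37 °C, 5% CO2; viability by CellTiter-Glo luminescence, normalized to controls.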

Structures are written as SMILES.

As for `O=C(NCCN1CCOCC1)c1ccnn1-c1ccc2ccccn12`, the cytotoxicity at 10 µM is 10.9%.

`COc1cc(NC2CCS(=O)(=O)C2)ncn1` (stereo not drawn): the cytotoxicity at 10 µM came out at 7.53%.

In the case of `CCCc1nnsc1C(=O)NCC(O)c1ccoc1` (stereo not drawn), the cytotoxicity at 10 µM was determined as 4.25%.

Turning to `Cc1cnc(N)nc1NCCSCc1[nH]cnc1C`, the cytotoxicity at 10 µM amounted to 4.34%.

Consider `O=C(c1c[nH]nn1)N1CCN(C(c2ccccc2)C(F)(F)F)CC1` (stereo not drawn), for which the cytotoxicity at 10 µM was 8.92%.

Consider `CN(C)S(=O)(=O)c1ccc2c(c1)N(Cc1ccccn1)CCC2`, for which the cytotoxicity at 10 µM turned out to be 0.645%.

For `Cc1cc(CN(C)C(=O)Nc2ccccc2C)no1`, the cytotoxicity at 10 µM was -8.75%.

As to `CC(C)c1nnc(CN2CCCC(c3cc(C(N)=O)[nH]n3)C2)o1` (stereo not drawn), the cytotoxicity at 10 µM was -29.7%.

On to `CC(C)Cc1cc(C(=O)NC(C)C)[nH]n1`, for which the cytotoxicity at 10 µM is 5.67%.

Regarding `Cc1nc(-c2cc(C(=O)O)co2)cs1`, the cytotoxicity at 10 µM worked out at 3.39%.

`O=C(NCc1nnc2n1CCCCC2)N1CCc2ccccc2C1`: the cytotoxicity at 10 µM was found to be 4.66%.

`CCS(=O)(=O)N1CCC2(CC1)CC[C@@]1(C(=O)N(C)C)CN(C)C[C@@H]21`: the cytotoxicity at 10 µM came to 10.4%.

Turning to `COc1ccc(CN2C[C@H]3CC[C@@H](C2)N(S(C)(=O)=O)C3)cc1`, the cytotoxicity at 10 µM is -5.75%.

As to `CC(C)N1CC[C@@H]2OC[C@H](C(=O)Nc3cccnc3)C[C@@H]2C1`, the cytotoxicity at 10 µM was 15.7%.

`Cc1nnc(N2C[C@H](OCC3CCCC3)[C@H]3OCCC[C@H]32)s1`: the cytotoxicity at 10 µM stood at 5.16%.

Consider `CCCc1cnc(C)nc1N1CCC2(CC1)CNC(=O)O2`, for which the cytotoxicity at 10 µM amounted to 44.6%.

For the compound `N#CC1(NC(=O)c2cc(Cl)ccc2OC(F)F)CCOCC1`, the cytotoxicity at 10 µM turned out to be 7.48%.

For `NC(=O)CN1CCC(NC(=O)COCCOc2ccccc2)CC1`, the cytotoxicity at 10 µM is -9.46%.

For `O=C(C1CC1)N1CCC2(CC1)COCCN2Cc1ccc(F)cc1`, the cytotoxicity at 10 µM is -69.4%.

`Cc1cc(C)n(CC2CCN(CC(O)CN3CCOCC3)CC2)n1` (stereo not drawn): the cytotoxicity at 10 µM is -7.35%.

With `CC(C)n1ccnc1CN1CCCN(C(=O)CC2C=CCC2)CC1` (stereo not drawn), the cytotoxicity at 10 µM was 3.08%.

Regarding `CCOCC1CN(c2ccc(C)nn2)Cc2nn(CC)cc21` (stereo not drawn), the cytotoxicity at 10 µM amounted to 11.5%.

As to `Cc1ncc(CN2CCC3(CCCN(CC4CCC4)C3)C2)cn1` (stereo not drawn), the cytotoxicity at 10 µM is -6.7%.

As for `CSCC(CCO)NC(=O)c1cccc(Cl)c1F` (stereo not drawn), the cytotoxicity at 10 µM was 19%.

As for `Cc1cc(Nc2ccc(F)cn2)cc(C2CCN(Cc3ncc[nH]3)C2)n1` (stereo not drawn), the cytotoxicity at 10 µM is -8.26%.

As for `CCOC(=O)c1c(NC(=O)CN2CCN(C(C)=O)CC2)sc(C)c1C`, the cytotoxicity at 10 µM turned out to be 1.15%.

On to `CC(C)CCN1C2(CCN(Cc3nccs3)C2)c2ccccc2S1(=O)=O` (stereo not drawn), for which the cytotoxicity at 10 µM was -65%.

As to `O=C1CCSCC(C(=O)N2CCC3(CC2)OCCO3)N1` (stereo not drawn), the cytotoxicity at 10 µM is 0.595%.

`Cc1csc(CCCNC(C)CC(=O)Nc2cccc(C)c2C)n1` (stereo not drawn): the cytotoxicity at 10 µM worked out at 5.76%.

With `COCc1ccccc1C(=O)OCc1noc(C)n1`, the cytotoxicity at 10 µM is 7.01%.

For `CCCN1CCCC2(CCN(c3nc(C)nc4ccsc34)C2)C1=O` (stereo not drawn), the cytotoxicity at 10 µM turned out to be 17.4%.

As to `Cc1cccc(CN2C[C@@H]3OCCN(S(=O)(=O)N(C)C)[C@@H]3C2)n1`, the cytotoxicity at 10 µM was 11.2%.

For `CCOCC1c2c(cnn2C)CCN1C(=O)c1cc(C)on1` (stereo not drawn), the cytotoxicity at 10 µM was -81.9%.

For `c1cn2c(n1)CNCC(COCC1CC1)C2` (stereo not drawn), the cytotoxicity at 10 µM was 17.4%.

For the compound `CCN(CC)c1ncnc2c1CCN(c1ccc(C)nn1)CC2`, the cytotoxicity at 10 µM was -108%.

On to `CC(C)c1noc(CN(C)C(=O)c2ccccc2-c2nc[nH]n2)n1`, for which the cytotoxicity at 10 µM was determined as 10.4%.

Turning to `COc1nn(C)c2c1CCCN(C(=O)c1cccs1)C2`, the cytotoxicity at 10 µM is 8.36%.

Regarding `COC(=O)c1cccc(S(=O)(=O)NC(=O)c2cccc(OC)c2OC)c1`, the cytotoxicity at 10 µM is 12.2%.

For `NC(=O)C(NC1CCN(CC2CCCCC2)CC1)c1ccccc1` (stereo not drawn), the cytotoxicity at 10 µM is -4.57%.

Take `CCC(C)(CC(=O)O)NC(=O)Cc1ccccc1F` (stereo not drawn): the cytotoxicity at 10 µM was -1.28%.

With `O=C(NCc1ccc(-n2cncn2)nc1)c1cc[nH]n1`, the cytotoxicity at 10 µM was -7.45%.

For `Cc1ncc2c(n1)CN(CC(=O)Nc1nncs1)CC2`, the cytotoxicity at 10 µM was -10.8%.

`Cc1ccc(OCC(=O)NCC(C)C)nc1`: the cytotoxicity at 10 µM was -18.3%.

Regarding `CCOCCN1CCN(C(C)c2nc(C3CC3)no2)CC1` (stereo not drawn), the cytotoxicity at 10 µM is -4.51%.

On to `CN(Cc1cccc(O)c1)CC1CCCN(CCc2ccc(Cl)cc2)C1` (stereo not drawn), for which the cytotoxicity at 10 µM was 6.22%.

As to `O=C(CCN1CCCC1c1cccc2c1OCCO2)N1CCOCC1` (stereo not drawn), the cytotoxicity at 10 µM worked out at 25.6%.

Turning to `Cc1cc(C)n(CC(=O)N2CCCCC2CCN(C)C)c(=O)n1` (stereo not drawn), the cytotoxicity at 10 µM is -14.7%.

For `O=C(c1ccoc1)N1CC[C@@H]2[C@H]1CCC(=O)N2c1ccccc1`, the cytotoxicity at 10 µM was -0.362%.

On to `Cc1n[nH]c(C)c1C1CCCN1C(=O)NC(C)(C)C` (stereo not drawn), for which the cytotoxicity at 10 µM is -4.27%.

As to `CCCN(CCC)S(=O)(=O)NC(C)C(=O)N(C)C` (stereo not drawn), the cytotoxicity at 10 µM is -0.237%.

For the compound `CCOc1nc2cnccc2n(CC(=O)NCc2ccc(C)cc2)c1=O`, the cytotoxicity at 10 µM is -0.0308%.

With `COc1cccc(S(=O)(=O)CCN2CCC3(CC2)OCCO3)c1`, the cytotoxicity at 10 µM stood at 4.62%.

With `CC(c1nc(C2CC2)no1)N1CCN(CCCN2CCCC2=O)CC1` (stereo not drawn), the cytotoxicity at 10 µM was -13.4%.

As for `O=C1CC(NCc2cnc(C3CCCCC3)nc2)CN1c1ccccc1` (stereo not drawn), the cytotoxicity at 10 µM is -6.8%.

As for `CC1CN(C)CCN1C(=O)c1cnc2onc(CC(C)(C)C)c2c1` (stereo not drawn), the cytotoxicity at 10 µM was -1.6%.

Regarding `CCN(CC)S(=O)(=O)N(CC)Cc1ccc2c(c1)OCCO2`, the cytotoxicity at 10 µM is 4.66%.

Turning to `Cc1nc2c(c(C)c1CC(=O)NCc1ccccc1F)c(=O)[nH]n2C`, the cytotoxicity at 10 µM was -5.52%.

With `Cc1ccccc1CS(=O)(=O)CC(=O)NC1CCCCNC1=O` (stereo not drawn), the cytotoxicity at 10 µM was -7.23%.

For the compound `CCn1c(CN(C)C(=O)c2ccc(O)nc2)nc2ccccc21`, the cytotoxicity at 10 µM turned out to be 10.2%.

Take `Cc1nc(CN(Cc2cccs2)C2CCS(=O)(=O)C2)oc1C` (stereo not drawn): the cytotoxicity at 10 µM is -6.46%.

Consider `c1ccc(C2CCCCN2Cc2nc(-c3cnccn3)no2)nc1` (stereo not drawn), for which the cytotoxicity at 10 µM is -8.04%.

`Cc1nc(CN2CCC3(CC2)CC(=O)N(C)c2ccccc23)cs1`: the cytotoxicity at 10 µM worked out at 0.0115%.

Take `c1csc(-c2nc(CN3CCCCC3Cn3cncn3)cs2)c1` (stereo not drawn): the cytotoxicity at 10 µM was -1.19%.

With `Cc1nc(C)c(C(=O)NCCNC(=O)c2ccc(F)cc2F)s1`, the cytotoxicity at 10 µM is -5.55%.

Take `CC(=O)N1CCN(CCNS(=O)(=O)c2c(F)cccc2F)CC1`: the cytotoxicity at 10 µM was -1.14%.

For the compound `Cc1cc(CNC(=O)N2CCN(c3ccccc3)CC2)no1`, the cytotoxicity at 10 µM was 5.27%.

Turning to `Cc1nn(C)c(C)c1CN1CCN(CC2(O)CCCN(C)C2)CC1` (stereo not drawn), the cytotoxicity at 10 µM came to 9.07%.

Take `COC(=O)c1cc(CN2CCC(c3noc(C)n3)CC2)c(C)s1`: the cytotoxicity at 10 µM was -7.12%.

Regarding `Cc1nc2cc(O)nn2c(C)c1CCC(=O)NCCc1nccn1C`, the cytotoxicity at 10 µM is -0.84%.

Take `Cc1nn(COc2cccc(F)c2)c(C)c1NC(=O)C1CC1`: the cytotoxicity at 10 µM came out at 5.62%.

In the case of `COc1cc(OC)cc(N2CCC(NCc3occc3C)C2=O)c1` (stereo not drawn), the cytotoxicity at 10 µM amounted to 0.995%.

`O=C1CC2(CCN(Cc3ccc4cccc(O)c4n3)CC2)CN1`: the cytotoxicity at 10 µM is -15.3%.

Take `CCC(=O)NC1CCCN(C(=O)Nc2cccc(COC(C)C)c2)C1` (stereo not drawn): the cytotoxicity at 10 µM amounted to 7.96%.

Regarding `CCOc1ccc(CN2CC[C@@](C)(O)[C@@H](Cc3ccccc3)C2)cn1`, the cytotoxicity at 10 µM is -2.02%.

As for `Cc1c(C(=O)NC2CCCOC2)nnn1-c1ccccc1` (stereo not drawn), the cytotoxicity at 10 µM is -24.5%.

With `O=C(c1ncoc1C1CCCO1)N1CCCC2(CCCCC2)C1` (stereo not drawn), the cytotoxicity at 10 µM was -5.14%.

`Cc1cnc2c(c1NCc1ccccn1)c(=O)n(C)c(=O)n2C`: the cytotoxicity at 10 µM was -4.32%.

Consider `Cc1cnn(CC2CCCN2C(=O)CCCc2nc(C)no2)c1` (stereo not drawn), for which the cytotoxicity at 10 µM is 2.86%.

As for `CS(=O)(=O)N1CCCC12CCN(Cc1nccs1)C2` (stereo not drawn), the cytotoxicity at 10 µM stood at 2.26%.

Regarding `COc1cc(C(=O)N(Cc2cnn(C)c2)C(C)C)ccc1C`, the cytotoxicity at 10 µM is -3.14%.

Consider `Cc1csc(CN(C)C(C)C(=O)N2CCc3ccccc3C2)n1` (stereo not drawn), for which the cytotoxicity at 10 µM is -11.7%.

For the compound `CCOCC(O)CN1CCN(C(=O)c2ccc3c(c2)COC3)CC1` (stereo not drawn), the cytotoxicity at 10 µM is -0.0716%.

On to `CN(C)C1CCN(C(=O)c2ccnn2-c2ccc3ccccn23)CC1`, for which the cytotoxicity at 10 µM is -114%.

On to `C=C(C)CN1CCN(Cc2cnc(-c3ccc(OC)cc3)nc2)CC1`, for which the cytotoxicity at 10 µM was -3.41%.

For `CCOC(C)C(=O)NCc1ccc(N(C)C)cc1` (stereo not drawn), the cytotoxicity at 10 µM is -13.3%.

Turning to `CCc1ncncc1C(=O)NC1CCc2nc(C)cn2C1` (stereo not drawn), the cytotoxicity at 10 µM was -17.3%.

In the case of `CCc1nnc(CN(CC)C(=O)C2CC(=O)N(C3CCCC3)C2)o1` (stereo not drawn), the cytotoxicity at 10 µM is -2.57%.

In the case of `CN(Cc1ccccc1)c1ccc(C(F)(F)F)cn1`, the cytotoxicity at 10 µM stood at 10.2%.

For `CNC(=O)C1CN(C)CCN(C(=O)CCn2nnc3ccccc32)C1` (stereo not drawn), the cytotoxicity at 10 µM was found to be 2.71%.

Regarding `Cc1nc(C)c(C(=O)N2Cc3ccccc3OCC2Cn2ccnc2)o1` (stereo not drawn), the cytotoxicity at 10 µM was 7.92%.

Consider `N#Cc1ccc(N2CCC(OCCc3ccccc3)CC2)nc1`, for which the cytotoxicity at 10 µM is -9.67%.

As to `Cc1nn(C)c(C)c1CC(=O)NCc1ccnc(N2CCOCC2)c1`, the cytotoxicity at 10 µM is -14.7%.

As for `CCCc1cncnc1N1CCC(NCCc2ccc(O)cc2)CC1`, the cytotoxicity at 10 µM was determined as 2.47%.

Consider `Cc1cc(-c2ccc(=O)n(C3CCN(S(=O)(=O)N(C)C)CC3)n2)c(C)o1`, for which the cytotoxicity at 10 µM was 6.54%.

On to `Cc1nc(S(=O)(=O)NCCC(=O)NCc2ccc(C#N)cc2)cn1C`, for which the cytotoxicity at 10 µM was 5.17%.

Regarding `CC(C)CN1CCc2c(CN(C)Cc3ccco3)cncc2C1`, the cytotoxicity at 10 µM is 8.1%.

Consider `CCc1ccc(CCC(=O)NCc2nnc[nH]2)cc1`, for which the cytotoxicity at 10 µM was 7.47%.

On to `CC(NC(=O)N(C)Cc1ccsc1)c1ccc2c(c1)CCC(=O)N2` (stereo not drawn), for which the cytotoxicity at 10 µM was -7.23%.
